In data set [1] the test system is Pseudomonas aeruginosa. Put plainly: Microbiostatic activity against Pseudomonas aeruginosa ATCC 9027 after 24 hrs by turbidimetric method. The data set is classed as functional. The settings on record: ATCC 9027, 24 h. The procedure, abridged:
(§1)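 Exponential-phase bacteria are grown overnight on TSA, then overnight at 30 °C in M9G (pH 7.0). Suspension is adjusted to OD660 0.05 (about 5·10^6–5·10^7 cfu/mL), verified by plate count. Automated serial dilutions of agent in deionised water are inoculated and incubated 24 h at 30 °C. MIC is the first concentration without turbidity.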

Data set [2] deals with Candida albicans. Description: Microbiostatic activity against Candida albicans ATCC 10231 after 72 hrs by turbidimetric method. The data set is classed as functional. The settings on record: ATCC 10231, 72 h. The procedure, abridged: (§2)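 Turbidimetric broth microdilution: automated serial dilutions of agent in sterile deionised water, then inoculation. Spores come from 5–7 day SDA cultures at 25 °C, harvested in M9G (pH 5.0) and gauze-filtered to remove mycelium. Inoculum is set to 5·10^6–5·10^7 spores/mL by counting cell. Incubation is 72 h at 25 °C. MIC is the first concentration with no turbidity.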

Data set [3] has as its system Aspergillus niger. Description: Microbiostatic activity against Aspergillus niger ATCC 6275 after 72 hrs by turbidimetric method. Conditions: ATCC 6275, 72 h. The data set is classed as functional. The procedure, abridged: as §2
Data set [4] relates to Staphylococcus aureus. Description: Microbiostatic activity against Staphylococcus aureus ATCC 6538 after 24 hrs by turbidimetric method. The data set is classed as functional. Conditions: ATCC 6538, 24 h. The procedure, abridged:
as §1

The subject of data set [5] is Pseudomonas aeruginosa. Description: Microbicidal activity against Pseudomonas aeruginosa ATCC 9027 after 5 days by microtiter plate method. The data set is classed as functional. The settings on record: ATCC 9027, 120 h. The procedure, abridged:
(§3)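 Bacterial MIC microtiter plates are held 5 days. For each of the three concentrations above the MIC, 100 µL is plated on TSA or SDA plates. MLC is the first concentration showing no growth after subculture.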

For data set [6], the system named is Candida albicans. Description: Microbicidal activity against Candida albicans ATCC 10231 after 7 days by microtiter plate method. The data set is classed as functional. Conditions: ATCC 10231, 168 h. The procedure, abridged: (§4)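 Fungal MIC microplates are kept 7 days. 100 µL from each of the three concentrations above the MIC is subcultured onto agent-free TSA or SDA plates. MLC is the lowest concentration giving no growth.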

The subject of data set [7] is Aspergillus niger. Description: Microbicidal activity against Aspergillus niger ATCC 6275 after 7 days by microtiter plate method. The data set is classed as functional. The settings on record: ATCC 6275, 168 h. The procedure, abridged:
as §4

Data set [8] concerns Staphylococcus aureus. Description: Microbicidal activity against Staphylococcus aureus ATCC 6538 after 5 days by microtiter plate method. The data set is classed as functional. Conditions: ATCC 6538, 120 h. The procedure, abridged:
as §3

Data set [9] can be described thus: Critical micelle concentration by conductimetry. The data set is classed as physicochemical.

Bounds are passed on as bounds.

With `C=CC(=O)OCC[N+](C)(C)Cc1ccccc1.[Br-]`, the MIC was over 2000 µM in the data set on Pseudomonas aeruginosa [1], over 2000 µM in the data set on Candida albicans [2], 507 µM in the data set with Aspergillus niger [3] and over 2000 µM against Staphylococcus aureus [4]. For the same molecule, the MLC was over 2000 µM in the data set with Pseudomonas aeruginosa [5], over 2000 µM in the data set with Candida albicans [6], 600 µM with Aspergillus niger [7] and over 2000 µM in the data set on Staphylococcus aureus [8]. The same molecule gave a CMC in data set [9] of 4.6 ×10⁻² mol/L.

For `C=CC(=O)OCCCCCCCCCCC[N+](C)(C)CCCCCCCCCCCC.[Br-]`, the MIC against Pseudomonas aeruginosa [1] came to 58.4 µM; in the data set with Candida albicans [2] it was 14.8 µM; in the data set on Aspergillus niger [3] it was 14.8 µM; with Staphylococcus aureus [4], 34.7 µM. Besides, the MLC amounted to 64.7 µM in the data set with Pseudomonas aeruginosa [5], 15.4 µM in the data set on Candida albicans [6], 14.8 µM with Aspergillus niger [7] and 34.7 µM with Staphylococcus aureus [8]. The molecule further yielded a CMC in [9] of 9.66 ×10⁻⁴ mol/L.

Consider `C=CC(=O)OCC[N+](C)(C)CCCCCCCCCCCC.[Br-]`, for which the MIC in the data set on Pseudomonas aeruginosa [1] amounted to 71.1 µM; against Candida albicans [2] it was 63.8 µM; against Aspergillus niger [3], 63.8 µM; against Staphylococcus aureus [4], 71.1 µM. Also, the MLC worked out at 71.1 µM in the data set on Pseudomonas aeruginosa [5], 63.8 µM in the data set on Candida albicans [6], 63.8 µM in the data set on Aspergillus niger [7] and 71.1 µM in the data set on Staphylococcus aureus [8]. The molecule also displayed a CMC in data set [9] of 6.45 mM.

As for `C=CC(=O)OCC[N+](C)(C)CCCCCCCCCC.[Br-]`, the MIC in the data set with Pseudomonas aeruginosa [1] turned out to be 356 µM; with Candida albicans [2], 278 µM; with Aspergillus niger [3] it was 175 µM; in the data set with Staphylococcus aureus [4], 356 µM. Further, the MLC with Pseudomonas aeruginosa [5] turned out to be 416 µM; in the data set with Candida albicans [6], 359 µM; in the data set on Aspergillus niger [7], 280 µM; in the data set on Staphylococcus aureus [8], 359 µM. The CMC in [9] was 1.16 ×10⁻² mol/L.

As for `C=CC(=O)OCCCCCCCCCCC[N+](C)(C)Cc1ccccc1.[Br-]`, the MIC was determined as 154 µM against Pseudomonas aeruginosa [1], 154 µM in the data set with Candida albicans [2], 154 µM in the data set on Aspergillus niger [3] and 244 µM with Staphylococcus aureus [4]. In addition, the MLC with Pseudomonas aeruginosa [5] is 447 µM; in the data set on Candida albicans [6], 447 µM; with Aspergillus niger [7], 238 µM; with Staphylococcus aureus [8], 306 µM. In data set [9], the CMC was 3.34 ×10⁻² mol/L.

For `C=CC(=O)OCCCCCCCCCCC[N+](C)(C)CCCCCCCCCC.[Br-]`, the MIC with Pseudomonas aeruginosa [1] amounted to 79.9 µM; with Candida albicans [2] it was 19 µM; in the data set with Aspergillus niger [3] it was 19 µM; with Staphylococcus aureus [4], 64.8 µM. In addition, the MLC in the data set with Pseudomonas aeruginosa [5] is 188 µM; in the data set on Candida albicans [6], 30.4 µM; with Aspergillus niger [7], 19.3 µM; in the data set on Staphylococcus aureus [8], 72.6 µM. Moreover, the CMC in [9] worked out at 2.79 mM.

In the case of `C=CC(=O)OCC[N+](C)(C)CCCCCCCCCCCCCCCC.[Br-]`, the MIC with Pseudomonas aeruginosa [1] was determined as 237 µM; against Candida albicans [2] it was 24 µM; in the data set on Aspergillus niger [3], 237 µM; against Staphylococcus aureus [4], 275 µM. In addition, the MLC in the data set on Pseudomonas aeruginosa [5] worked out at 283 µM; with Candida albicans [6], 24.7 µM; with Aspergillus niger [7], 283 µM; with Staphylococcus aureus [8], 283 µM. This molecule registered a CMC in data set [9] of 1.95 mM.

For the molecule `C=CC(=O)OCC[N+](C)(C)CCCCCCCCCCCCCC.[Br-]`, the MIC in the data set with Pseudomonas aeruginosa [1] was 112 µM; in the data set with Candida albicans [2], 18.1 µM; against Aspergillus niger [3], 178 µM; in the data set on Staphylococcus aureus [4] it was 178 µM. In addition, the MLC came to 114 µM with Pseudomonas aeruginosa [5], 18.4 µM in the data set with Candida albicans [6], 232 µM in the data set with Aspergillus niger [7] and 232 µM in the data set with Staphylococcus aureus [8]. Besides, the CMC in [9] was determined as 2.99 mM.

Consider `C=CC(=O)OCCCCCCCCCCC[N+](C)(C)CCCCCCCCCCCCCC.[Br-]`, for which the MIC in the data set with Pseudomonas aeruginosa [1] was found to be 44.8 µM; with Candida albicans [2], 16.8 µM; in the data set with Aspergillus niger [3] it was 24.9 µM; in the data set on Staphylococcus aureus [4], 104 µM. Moreover, the MLC in the data set with Pseudomonas aeruginosa [5] came to 103 µM; with Candida albicans [6] it was 16.8 µM; in the data set on Aspergillus niger [7], 24.9 µM; with Staphylococcus aureus [8], 164 µM. The CMC in data set [9] is 4.68 ×10⁻⁴ mol/L.

`C=CC(=O)OCCCCCCCCCCC[N+](C)(C)CCCCCCCCCCCCCCCC.[Br-]`: the MIC was found to be 132 µM in the data set on Pseudomonas aeruginosa [1], 27.1 µM against Candida albicans [2], 31.4 µM in the data set on Aspergillus niger [3] and 209 µM with Staphylococcus aureus [4]. Also, the MLC was determined as 317 µM in the data set with Pseudomonas aeruginosa [5], 40.4 µM in the data set with Candida albicans [6], 40.4 µM in the data set on Aspergillus niger [7] and 274 µM with Staphylococcus aureus [8]. In data set [9], this molecule had a CMC of 1.66 ×10⁻⁴ mol/L.

One may read the MIC as the smallest concentration in the dilution series that meets the test's criterion for growth inhibition. High values mean a less susceptible organism, low ones a more susceptible organism.
